# Results as given in ChEMBL document CHEMBL4732114, “Design and structural optimization of novel 2H-benzo[h]chromene derivatives that target AcrB and reverse bacterial multidrug resistance” (Eur J Med Chem, 2021).
# Active and inactive are the calls of the source. The rule behind the calls is not given here.
# Legend:
# Cell membrane [1] = assay: Induction of outer membrane permeabilization in wild type Escherichia coli BW25113 assessed as increase in nitrocefin hydrolysis at 256 ug/ml in presence of CCCP by spectroscopic analysis; details: dose 256 µg/ml
# Outline: (§1)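 Intact E. coli were treated with 10 μM CCCP to block nitrocefin efflux, then given compound, nothing, or polymyxin B as permeabilizer control. Nitrocefin was added, and hydrolysis by periplasmic β-lactamase was followed as the rise in absorbance at 490 nm. Duplicate experiments were run on different days.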
# Cell membrane [2] = assay: Induction of inner membrane permeabilization in wild type Escherichia coli BW25113 assessed as perturbation of proton motive force at 8 ug/ml measured after 10 mins in presence of CCCP and glucose by Di0C2(3) probe based fluorescence assay; details: escherichia coli bw25113, 10 min, dose 8 µg/ml
# Outline: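 Cell suspensions were left untreated or exposed to 8-128 µg/mL compound for 10 min. DiOC₂(3) was then added and fluorescence followed to a plateau. Cells were re-energized with 0.5% glucose, and the rise in fluorescence was read as membrane-potential build-up. CCCP was added last to dissipate the potential.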
# [3] = target: T1, Multidrug efflux pump subunit AcrB (Escherichia coli (strain K12)) (UniProt P31224); assay: Inhibition of AcrB in Escherichia coli BW25113 assessed as reduction in glucose-induced nile red efflux at 50 uM preincubated for 15 mins followed by nile red addition and incubated for 3 hrs in shaker in presence of CCCP by fluorimetric analysis; details: time 3.25 hrs
# T1 sequence (whole entry): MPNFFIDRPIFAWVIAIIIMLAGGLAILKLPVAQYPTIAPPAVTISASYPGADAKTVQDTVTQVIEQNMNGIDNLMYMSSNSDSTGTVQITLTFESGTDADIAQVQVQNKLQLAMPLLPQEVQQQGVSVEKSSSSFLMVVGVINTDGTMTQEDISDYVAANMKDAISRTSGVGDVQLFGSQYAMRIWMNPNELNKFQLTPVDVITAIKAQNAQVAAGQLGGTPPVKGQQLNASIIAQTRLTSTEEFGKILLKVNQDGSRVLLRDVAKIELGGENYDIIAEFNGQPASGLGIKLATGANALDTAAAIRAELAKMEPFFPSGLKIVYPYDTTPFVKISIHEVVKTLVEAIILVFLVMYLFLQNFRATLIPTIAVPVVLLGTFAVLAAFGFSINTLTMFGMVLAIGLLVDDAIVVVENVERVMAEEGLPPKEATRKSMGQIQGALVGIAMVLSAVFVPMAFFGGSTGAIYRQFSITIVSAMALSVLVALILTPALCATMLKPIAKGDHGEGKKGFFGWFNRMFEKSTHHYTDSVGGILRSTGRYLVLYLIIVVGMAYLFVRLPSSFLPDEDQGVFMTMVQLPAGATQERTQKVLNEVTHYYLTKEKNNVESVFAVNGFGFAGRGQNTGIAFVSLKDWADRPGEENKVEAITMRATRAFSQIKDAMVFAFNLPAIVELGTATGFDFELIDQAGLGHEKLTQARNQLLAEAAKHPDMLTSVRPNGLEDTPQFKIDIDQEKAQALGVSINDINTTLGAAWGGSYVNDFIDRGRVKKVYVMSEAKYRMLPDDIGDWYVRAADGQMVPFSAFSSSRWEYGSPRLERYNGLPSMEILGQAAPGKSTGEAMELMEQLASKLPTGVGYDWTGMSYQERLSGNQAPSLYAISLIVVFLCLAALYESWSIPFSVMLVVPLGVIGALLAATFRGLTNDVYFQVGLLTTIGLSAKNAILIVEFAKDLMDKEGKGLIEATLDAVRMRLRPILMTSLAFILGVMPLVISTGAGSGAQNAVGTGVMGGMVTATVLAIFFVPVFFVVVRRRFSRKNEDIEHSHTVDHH
# Outline: (§2)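 Wild-type and AcrB-deleted cells were preloaded with Nile Red, with or without compound. Fluorescence was recorded, and efflux was triggered at 100 s with 0.2% glucose. Traces were compared with the deletion-strain level. Triplicate experiments used different cell batches.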
# [4] = Cytotoxicity against human HepG2 cells assessed as growth inhibition at 100 uM relative to control; format: cell-based; details: read-out: GI
# Outline: (§3)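 HepG2 cells treated at 10 μM and at 100 μM. Cell viability or inhibition rate recorded per concentration, with paclitaxel as positive control.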
# [5] = Cytotoxicity against human HepG2 cells assessed as growth inhibition at 10 uM relative to control; format: cell-based; details: read-out: GI; outline: as §3
# [6] = target: T1, Multidrug efflux pump subunit AcrB (Escherichia coli (strain K12)); assay: Inhibition of AcrB in multidrug-resistant Escherichia coli BW25113 assessed as potentiation of levofloxacin-induced antibacterial activity by measuring fold change in levofloxacin MIC at 8 ug/ml by checkerboard titration method relative to levofloxacin MIC; details: dose 8.0 µg/ml
# [7] = target: T1, Multidrug efflux pump subunit AcrB (Escherichia coli (strain K12)); assay: Inhibition of AcrB in multidrug-resistant Escherichia coli BW25113 assessed as potentiation of erythromycin-induced antibacterial activity by measuring fold change in erythromycin MIC at 8 ug/ml by checkerboard titration method relative to erythromycin MIC; details: dose 8.0 µg/ml
# [8] = target: T1, Multidrug efflux pump subunit AcrB (Escherichia coli (strain K12)); assay: Inhibition of AcrB in multidrug-resistant Escherichia coli BW25113 assessed as potentiation of chloramphenicol-induced antibacterial activity by measuring fold change in chloramphenicol MIC at 128 ug/ml by checkerboard titration method relative to chloramphenicol MIC; details: dose 128.0 µg/ml
# [9] = target: T1, Multidrug efflux pump subunit AcrB (Escherichia coli (strain K12)); assay: Inhibition of AcrB in multidrug-resistant Escherichia coli BW25113 assessed as potentiation of tetraphenylphosphonium-induced antibacterial activity by measuring fold change in tetraphenylphosphonium MIC at 8 ug/ml by checkerboard titration method relative to tetraphenylphosphonium MIC; details: dose 8.0 µg/ml
# [10] = target: T1, Multidrug efflux pump subunit AcrB (Escherichia coli (strain K12)); assay: Inhibition of AcrB in multidrug-resistant Escherichia coli BW25113 assessed as potentiation of tetraphenylphosphonium-induced antibacterial activity by measuring fold change in tetraphenylphosphonium MIC at 128 ug/ml by checkerboard titration method relative to tetraphenylphosphonium MIC; details: dose 128.0 µg/ml
# [11] = target: T1, Multidrug efflux pump subunit AcrB (Escherichia coli (strain K12)); assay: Inhibition of AcrB in multidrug-resistant Escherichia coli BW25113 assessed as potentiation of chloramphenicol-induced antibacterial activity by measuring fold change in chloramphenicol MIC at 64 ug/ml by checkerboard titration method relative to chloramphenicol MIC; details: dose 64.0 µg/ml
# Cell membrane [12] = assay: Induction of outer membrane permeabilization in wild type Escherichia coli BW25113 assessed as increase in nitrocefin hydrolysis at 64 ug/ml in presence of CCCP by spectroscopic analysis; details: dose 64 µg/ml; outline: as §1
# [13] = target: T1, Multidrug efflux pump subunit AcrB (Escherichia coli (strain K12)); assay: Inhibition of AcrB in Escherichia coli BW25113 assessed as reduction in glucose-induced nile red efflux at 100 to 200 uM preincubated for 15 mins followed by nile red addition and incubated for 3 hrs in shaker in presence of CCCP by fluorimetric analysis; details: dose 100-200 µM, time 3.25 hrs; outline: as §2
# Cell membrane [14] = assay: Induction of outer membrane permeabilization in wild type Escherichia coli BW25113 assessed as increase in nitrocefin hydrolysis at 32 ug/ml in presence of CCCP by spectroscopic analysis; details: dose 32 µg/ml; outline: as §1
# Cell membrane [15] = assay: Induction of outer membrane permeabilization in wild type Escherichia coli BW25113 assessed as increase in nitrocefin hydrolysis at 8 ug/ml in presence of CCCP by spectroscopic analysis; details: dose 8 µg/ml; outline: as §1
smiles,measurement,setting,value
Cc1ccccc1COc1cccc2c3c(c(-c4nnco4)cc12)CCC(C)(C)O3,Activity,Cell membrane [1],Not Active
CC1(C)CCc2c(C(=O)N3CCOCC3)cc3c(OCc4ccc(C(F)(F)F)cc4)cccc3c2O1,Activity,Cell membrane [2],Not Active
same,inhibition,[3],Active
CC1(C)CCc2c(C(=O)N3CCOCC3)cc3c(OCc4ccccc4)cccc3c2O1,Activity,Cell membrane [2],Not Active
same,inhibition at 100 µM,[4],66%
same,inhibition at 10 µM,[5],2%
Cc1ccc(COc2cccc3c4c(c(-c5nnco5)cc23)CCC(C)(C)O4)cc1,fold change (FC),[6],2
same,fold change (FC),[7],2
same,inhibition at 100 µM,[4],87%
same,fold change (FC),[8],< 16
same,fold change (FC),[9],2
same,inhibition at 10 µM,[5],6%
same,fold change (FC),[10],< 16
CC1(C)CCc2c(-c3nnco3)cc3c(OCc4ccc(C#N)cc4)cccc3c2O1,inhibition,[3],Active
CC1(C)CC(=O)c2ccc(OCC(=O)Nc3ccc(C#N)c(C(F)(F)F)c3)cc2O1,fold change (FC),[11],2
same,Activity,Cell membrane [12],Not Active
same,inhibition,[13],Active
CNC(=O)c1ccc(COc2cccc3c4c(c(Cn5cnnn5)cc23)CCC(C)(C)O4)cc1,Activity,Cell membrane [12],Not Active
same,inhibition,[13],Active
COc1cccc(COc2cccc3c4c(c(-c5nnco5)cc23)CCC(C)(C)O4)c1,inhibition,[13],Active
CC1(C)CCc2c(-c3nnco3)cc3c(OCc4ccc([N+](=O)[O-])cc4)cccc3c2O1,Activity,Cell membrane [1],Not Active
C=CC(=O)Nc1ccc(COc2cccc3c4c(c(Cn5cnnn5)cc23)CCC(C)(C)O4)cc1,Activity,Cell membrane [14],Not Active
same,inhibition,[3],Active
CC1(C)CCc2c(Cn3cnnn3)cc3c(OCc4ccccc4)cccc3c2O1,Activity,Cell membrane [12],Not Active
CC(C)NCCOc1ccc2c(c1)OC(C)(C)CC2=O,Activity,Cell membrane [2],Not Active
CC1(C)CC(=O)c2ccc(OCCNC3CCCC3)cc2O1,inhibition,[13],Active
CC1CN(C(=O)c2cc3c(OCc4c(Cl)cccc4Cl)cccc3c3c2CCC(C)(C)O3)CC(C)O1 (stereo unspecified),Activity,Cell membrane [15],Not Active
same,Activity,Cell membrane [2],Not Active
same,fold change (FC),[6],2
C=CC(=O)Nc1ccc(COc2cccc3c4c(c(C(=O)N5CCOCC5)cc23)CCC(C)(C)O4)cc1,Activity,Cell membrane [2],Not Active
COc1cccc(COc2cccc3c4c(c(C(=O)N5CCOCC5)cc23)CCC(C)(C)O4)c1,inhibition,[3],Active
